Assay [1] deals with A-375. Put plainly: Cytotoxicity against human A375 cells incubated for 6 hrs followed by irradiation with 8 Gy X-ray at 37 degC for 12 hrs by MTT assay. The assay is classed as functional, cell-based. Conditions: A-375, light or radiation study. The essentials: (§1)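 A375 cells (DMEM, 10% FBS, 37 °C, 5% CO2) seeded at 4 × 10⁴ cells/well and grown to 70–80% confluence. Treated with 0, 1, 2, 4, 8, 16 or 32 µg/ml for 6 h, then given 0 or 8 Gy X-ray (linear accelerator, 1.5 Gy/min), then 12 h more at 37 °C. MTT 4 h, formazan dissolved in DMSO, read at 570 nm; % of control; three repeats.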
(In general: Formazan colour is commonly taken as a measure of viable cells.)

Assay [2] deals with A-375. Description: Induction of cell morphological changes in human A375 cells incubated for 6 hrs followed by irradiation with 8 Gy X-ray at 37 degC for 12 hrs by microscopy. The assay is classed as functional, cell-based.
Assay [3] has as its system A-375. Description: Induction of cell shrinkage in human A375 cells incubated for 6 hrs followed by irradiation with 8 Gy X-ray at 37 degC for 12 hrs by microscopy. The assay is classed as functional, cell-based. The essentials: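 A375 cells in DMEM with 10% FBS, 37 °C, 5% CO2. Pretreated with agent 6 h, then 0 or 8 Gy X-ray from a linear accelerator at 1.5 Gy/min, room temperature. Incubated a further 12 h; morphology imaged.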

For assay [4], the system named is A-375. Put plainly: Cytotoxicity against human A375 cells after 18 hrs by MTT assay. It counts as functional, cell-based. Conditions: A-375, 18 h. The essentials:
as §1

Assay [5] has as its system A-375. Put plainly: Induction of cell cycle arrest in human A375 cells assessed as accumulation at G2/M phase at 10 ug/mL incubated for 6 hrs followed by irradiation with 8 Gy X-ray at 37 degC for 12 hrs by propidium iodide staining based flow cytometry (reference value: 47.2%). It counts as functional. The essentials:
(§2)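 A375 cells treated at 10 or 4 µg/ml for 6 h, given 0 or 8 Gy X-ray, then 12 h more. Trypsinized, washed in PBS, fixed overnight in ice-cold 75% ethanol at −20 °C. Stained with propidium iodide, 30 min at 37 °C in the dark; DNA content and sub-G1 population read by flow cytometry.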

Assay [6] has as its system A-375. Description: Induction of cell cycle arrest in human A375 cells assessed as accumulation at S phase at 10 ug/mL incubated for 18 hrs by propidium iodide staining based flow cytometry (reference value: 37.2%). It counts as functional. In outline: as §2
For assay [7], the system named is A-375. Put plainly: Induction of cell cycle arrest in human A375 cells assessed as accumulation at G1/G0 phase at 10 ug/mL incubated for 6 hrs followed by irradiation with 8 Gy X-ray at 37 degC for 12 hrs by propidium iodide staining based flow cytometry (reference value: 44.9%). It counts as functional. In outline:
as §2

Assay [8] has as its system A-375. Put plainly: Induction of apoptosis in human A375 cells assessed as accumulation at subG1 phase at 10 ug/mL incubated for 6 hrs followed by irradiation with 8 Gy X-ray at 37 degC for 12 hrs by propidium iodide staining based flow cytometry (reference value: 2.3%). The assay is classed as functional. The essentials:
as §2

Assay [9] deals with A-375. Description: Induction of cell cycle arrest in human A375 cells assessed as accumulation at G2/M phase at 10 ug/mL incubated for 18 hrs by propidium iodide staining based flow cytometry (reference value: 13.9%). The assay is classed as functional. The essentials: as §2
(In flow cytometry, cells or beads pass a laser one at a time.)

Assay [10] deals with A-375. Description: Induction of ROS generation in human A375 cells at 8 ug/mL incubated for 6 hrs followed by irradiation with 8 Gy X-ray at 37 degC for 12 hrs by DCF and DHE dye based fluorescence assay. It counts as functional, cell-based. The essentials: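 A375 cells (4 × 10⁴/well) cultured 24 h, then treated 6 h at 8 or 16 µg/ml or at 2 or 4 µg/ml, and given 0 or 8 Gy X-ray. Loaded with H₂DCF or DHE for 30 min at 37 °C in the dark. Fluorescence read at 485/535 nm (DCF) or 480/610 nm (DHE); % of control.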

Assay [11] relates to A-375. Description: Induction of ROS generation in human A375 cells at 16 ug/mL incubated for 6 hrs followed by irradiation with 8 Gy X-ray at 37 degC for 12 hrs by DCF and DHE dye based fluorescence assay.
The subject of assay [12] is A-375. Description: Induction of apoptosis in human A375 cells assessed as accumulation at subG1 phase at 10 ug/mL incubated for 18 hrs by propidium iodide staining based flow cytometry (reference value: 1.8%). It counts as functional. In outline: as §2
The test system of assay [13] is A-375. Description: Induction of ROS generation in human A375 cells at 8 ug/mL […] by DCF and DHE dye based fluorescence assay. It counts as functional, cell-based.
Assay [14] deals with A-375. Put plainly: Induction of cell cycle arrest in human A375 cells assessed as accumulation at S phase at 10 ug/mL incubated for 6 hrs followed by irradiation with 8 Gy X-ray at 37 degC for 12 hrs by propidium iodide staining based flow cytometry (reference value: 7.9%). It counts as functional. In outline: as §2
In assay [15] the test system is A-375. Put plainly: Induction of ROS generation in human A375 cells at 16 ug/mL […] by DCF and DHE dye based fluorescence assay. The assay is classed as functional, cell-based.
Assay [16] deals with A-375. Put plainly: Induction of cell cycle arrest in human A375 cells assessed as accumulation at G1/G0 phase at 10 ug/mL incubated for 18 hrs by propidium iodide staining based flow cytometry (reference value: 48.9%). It counts as functional. The essentials: as §2

The values that follow come from ChEMBL document CHEMBL3352644, “Selenadiazole derivatives as potent thioredoxin reductase inhibitors that enhance the radiosensitivity of cancer cells” (Eur J Med Chem, 2014).

Molecules are shown by their SMILES. ≈ marks a conversion by molar mass, not a printed value. Calls of active or inactive are those of the source. The calls are words filed in the database; no cut-off is given here.

As to `COc1cc(Cn2c(-c3cc(OC)c(OC)c(OC)c3)nc3cc(-c4ccc5n[se]nc5c4)ccc32)cc(OC)c1OC`, the results for the IC50 with A-375 [1] and in the assay with A-375 [4] were 9.2 µg/mL (≈ 14.3 µM) and 28.3 µg/mL (≈ 43.8 µM), respectively. For the same molecule, the outcome in the assay with A-375 [2] and with A-375 [3] was Active.
On to `COc1cc(Cn2c(-c3cc(OC)c(OC)c(OC)c3)nc3ccc(-c4ccc5n[se]nc5c4)cc32)cc(OC)c1OC`, for which the Activity is 2.7% in the assay on A-375 [5]; 21.3% with A-375 [6]; 60.5% with A-375 [7]; 57.6% in the assay on A-375 [8]; 9.4% with A-375 [9]; 11.7% in the assay on A-375 [12]. The Activity is 36.8% in the assay with A-375 [14] and 69.3% with A-375 [16]. For the same molecule, the IC50 in the assay with A-375 [1] was 8 µg/mL (≈ 12.4 µM); in the assay with A-375 [4] it was 26.4 µg/mL (≈ 40.9 µM). Besides, the outcome with A-375 [2], in the assay on A-375 [10], in the assay with A-375 [3], in the assay with A-375 [11], with A-375 [13] and in the assay with A-375 [15] was Active.

By IC50 is commonly meant the concentration needed to halve the response being measured. High values mean lower potency, low ones higher potency.
